From ChEMBL document CHEMBL3992570, “Integrated Platform for Expedited Synthesis-Purification-Testing of Small Molecule Libraries” (ACS Med Chem Lett, 2017)

Key:
Polycomb protein EED [1] = target: T1, Polycomb protein EED (Homo sapiens, UniProt O75530); test: Inhibition of pyrrolidine inhibitor-based oregon-green probe binding to GST-tagged EED (unknown origin) after 1 hr by assay explorer integrated LanthaScreen TR-FRET assay
Method in brief: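 On the integrated platform, HPLC fractions were quantified by charged aerosol detection (calibrated with ketoprofen) and dissolved in DMSO to 10 mM stocks. An 11-point, 3-fold serial dilution followed. 50 nL of each dilution was pin-transferred into 10 µL assay buffer (0.5% DMSO final) and incubated 1 h at 25 °C. TR-FRET was read on EnVision, and activity was obtained by curve fitting.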

Polycomb protein EED [2] = target: T1, Polycomb protein EED; test: Inhibition of pyrrolidine inhibitor-based oregon-green probe binding to GST-tagged EED (unknown origin) after 1 hr by LanthaScreen TR-FRET assay
Method in brief: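 Compounds were made, purified and tested conventionally as separate steps, under the same assay conditions as the integrated run. Compound in DMSO was added to assay buffer (0.5% DMSO final) and incubated 1 h at 25 °C. The TR-FRET signal was read on a plate reader, and activity was derived by curve fitting.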

T1 sequence (O75530 whole entry): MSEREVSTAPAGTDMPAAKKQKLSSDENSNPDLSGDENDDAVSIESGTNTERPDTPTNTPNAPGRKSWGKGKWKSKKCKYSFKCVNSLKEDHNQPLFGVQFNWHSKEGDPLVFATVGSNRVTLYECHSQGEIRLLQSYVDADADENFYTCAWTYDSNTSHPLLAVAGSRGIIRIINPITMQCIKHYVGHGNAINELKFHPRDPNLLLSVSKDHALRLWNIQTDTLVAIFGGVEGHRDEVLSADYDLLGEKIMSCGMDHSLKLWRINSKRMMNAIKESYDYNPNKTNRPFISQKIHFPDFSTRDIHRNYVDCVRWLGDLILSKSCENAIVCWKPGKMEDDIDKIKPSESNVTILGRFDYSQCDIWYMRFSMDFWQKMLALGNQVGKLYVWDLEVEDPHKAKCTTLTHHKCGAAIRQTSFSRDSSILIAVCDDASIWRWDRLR

## Cc1cc([C@H]2CN(Cc3c(C)cccc3F)C[C@@H]2N(C)C)ccc1C(=O)NCCN(C)C
Polycomb protein EED [1]
  IC50: 80 nM
Polycomb protein EED [2]
  IC50: 150 nM

## Cc1cccc(F)c1CN1C[C@H](c2ccc(N3CCN(c4ccccc4)CC3)cc2)[C@@H](N(C)C)C1
Polycomb protein EED [1]
  IC50: 50 nM
Polycomb protein EED [2]
  IC50: 90 nM

## Cc1cccc(F)c1CN1C[C@H](c2ccc(N3CCC(C#N)CC3)cc2)[C@@H](N(C)C)C1
Polycomb protein EED [1]
  IC50: 70 nM
Polycomb protein EED [2]
  IC50: 140 nM

## Cc1cccc(F)c1CN1C[C@H](c2ccc(N3CCN(c4ccncc4)CC3)cc2)[C@@H](N(C)C)C1
Polycomb protein EED [1]
  IC50: 10 nM
Polycomb protein EED [2]
  IC50: 10 nM

## Cc1cccc(F)c1CN1C[C@H](c2ccc(N3CCN(c4ccccc4S(C)(=O)=O)CC3)cc2)[C@@H](N(C)C)C1
Polycomb protein EED [1]
  IC50: 70 nM
Polycomb protein EED [2]
  IC50: 190 nM

## CC(=O)N[C@H]1CCN(c2ccc([C@H]3CN(Cc4c(C)cccc4F)C[C@@H]3N(C)C)cc2)C1
Polycomb protein EED [1]
  IC50: 90 nM
Polycomb protein EED [2]
  IC50: 240 nM

## Cc1cccc(F)c1CN1C[C@H](c2ccc(N3CCn4ccnc4C3)cc2)[C@@H](N(C)C)C1
Polycomb protein EED [1]
  IC50: 70 nM
Polycomb protein EED [2]
  IC50: 100 nM

## Cc1cc([C@H]2CN(Cc3c(C)cccc3F)C[C@@H]2N(C)C)ccc1C(=O)NCc1ccccn1
Polycomb protein EED [1]
  IC50: 70 nM
Polycomb protein EED [2]
  IC50: 80 nM

## Cc1cccc(F)c1CN1C[C@H](c2ccc(N3CCN(c4nccs4)CC3)cc2)[C@@H](N(C)C)C1
Polycomb protein EED [1]
  IC50: 30 nM
Polycomb protein EED [2]
  IC50: 40 nM

## Cc1cccc(F)c1CN1C[C@H](c2ccc(N3CCC(N4CCOCC4)CC3)cc2)[C@@H](N(C)C)C1
Polycomb protein EED [1]
  IC50: 40 nM
Polycomb protein EED [2]
  IC50: 60 nM

## Cc1ccc(S(=O)(=O)N2CCN(c3ccc([C@H]4CN(Cc5c(C)cccc5F)C[C@@H]4N(C)C)cc3)CC2)cc1
Polycomb protein EED [1]
  IC50: 50 nM
Polycomb protein EED [2]
  IC50: 80 nM

## Cc1ccc(N2CCN(c3ccc([C@H]4CN(Cc5c(C)cccc5F)C[C@@H]4N(C)C)cc3)CC2)cc1
Polycomb protein EED [1]
  IC50: 150 nM
Polycomb protein EED [2]
  IC50: 220 nM

## CCN(CC)C(=O)c1ccc([C@H]2CN(Cc3c(C)cccc3F)C[C@@H]2N(C)C)cc1C
Polycomb protein EED [1]
  IC50: 100 nM
Polycomb protein EED [2]
  IC50: 250 nM

## Cc1cc([C@H]2CN(Cc3c(C)cccc3F)C[C@@H]2N(C)C)ccc1C(=O)N(C)C
Polycomb protein EED [1]
  IC50: 110 nM
Polycomb protein EED [2]
  IC50: 180 nM

## Cc1cc([C@H]2CN(Cc3c(C)cccc3F)C[C@@H]2N(C)C)ccc1C(=O)NCc1ccncc1
Polycomb protein EED [1]
  IC50: 70 nM
Polycomb protein EED [2]
  IC50: 110 nM

## CC(=O)N[C@@H]1CCN(c2ccc([C@H]3CN(Cc4c(C)cccc4F)C[C@@H]3N(C)C)cc2)C1
Polycomb protein EED [1]
  IC50: 160 nM

## Cc1cccc(F)c1CN1C[C@H](c2ccc(N(C)C3CCN(C)CC3)cc2)[C@@H](N(C)C)C1
Polycomb protein EED [1]
  IC50: 90 nM
Polycomb protein EED [2]
  IC50: 350 nM

## Cc1cccc(F)c1CN1C[C@H](c2ccc(N3CCC(C)CC3)cc2)[C@@H](N(C)C)C1
Polycomb protein EED [1]
  IC50: 40 nM
Polycomb protein EED [2]
  IC50: 140 nM

## CC(=O)NC1CCN(c2ccc([C@H]3CN(Cc4c(C)cccc4F)C[C@@H]3N(C)C)cc2)CC1
Polycomb protein EED [1]
  IC50: 40 nM
Polycomb protein EED [2]
  IC50: 160 nM

## Cc1cccc(F)c1CN1C[C@H](c2ccc(N3CCN(S(=O)(=O)c4cccc(F)c4)CC3)cc2)[C@@H](N(C)C)C1
Polycomb protein EED [1]
  IC50: 40 nM
Polycomb protein EED [2]
  IC50: 50 nM

## Cc1cc([C@H]2CN(Cc3c(C)cccc3F)C[C@@H]2N(C)C)ccc1C(=O)Nc1cccnc1
Polycomb protein EED [1]
  IC50: 80 nM
Polycomb protein EED [2]
  IC50: 100 nM

## Cc1cc([C@H]2CN(Cc3c(C)cccc3F)C[C@@H]2N(C)C)ccc1C(=O)N1CCN(C)CC1
Polycomb protein EED [1]
  IC50: 260 nM
Polycomb protein EED [2]
  IC50: 480 nM

## Cc1cccc(F)c1CN1C[C@H](c2ccc(N3CCC(N(C)C)CC3)cc2)[C@@H](N(C)C)C1
Polycomb protein EED [1]
  IC50: 40 nM
Polycomb protein EED [2]
  IC50: 100 nM

## Cc1cc([C@H]2CN(Cc3c(C)cccc3F)C[C@@H]2N(C)C)ccc1C(=O)N1CCN(CCO)CC1
Polycomb protein EED [1]
  IC50: 270 nM
Polycomb protein EED [2]
  IC50: 380 nM
